Experimental data: ChEMBL document CHEMBL4406856, “Structure based design, synthesis and in vitro antitumour activity of tiazofurin stereoisomers with nitrogen functions at the C-2' or C-3' positions” (Eur J Med Chem, 2019)
Calls of active or inactive are those of the source. The calls are words filed in the database; no cut-off is given here.

Legend:
K562 [1] = assay: Induction of apoptosis in human K562 cells assessed as reduction in cell membrane integrity at cytotoxic IC50 incubated for 72 hrs by acridine orange and ethidium bromide double staining based fluorescence microscopy; format: functional
K562 [2] = assay: Cell cycle arrest in human K562 cells assessed as accumulation in G0/G1 phase incubated for 24 hrs by propidium iodide staining based flow cytometry (reference value: 36.28%); format: functional
Summary of the method: (§1)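 Exponentially growing K562 cells treated for 24 or 72 h, untreated cells as control; cells stained with propidium iodide and DNA content read by flow cytometry. Phase distribution (subG1, G0/G1, S, G2/M) taken from one-parameter histograms, subG1 scored as hypodiploid, apoptotic cells.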

K562 [3] = assay: Cell cycle arrest in human K562 cells assessed as accumulation in S phase incubated for 24 hrs by propidium iodide staining based flow cytometry (reference value: 48.38%); format: functional; summary of the method: as §1
K562 [4] = assay: Induction of apoptosis in human K562 cells assessed as 85 kDa PARP level incubated for 72 hrs by Western blot analysis (reference value: 100%); format: functional
Summary of the method: (§2)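 K562 cells treated for 72 h; Bcl-2, BAX, caspase 3 precursor (32 kDa), caspase 3 active subunit (18 kDa) and PARP (112 and 85 kDa) measured by Western blot and expressed as % of untreated control.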

K562 [5] = assay: Genotoxicity in human K562 cells assessed as increase in DNA damage at cytotoxic IC50 incubated for 72 hrs by comet assay; format: toxicity, cell-based; conditions: k562, 72 h
Summary of the method: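 Modified alkaline comet assay: cells set in agarose on slides, electrophoresed horizontally, stained with ethidium bromide and imaged by fluorescence microscopy. 50 comets scored per sample; mean tail moment used as the DNA-damage measure.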

K562 [6] = assay: Induction of necrosis in human K562 cells incubated for 72 hrs by annexin V FITC and propidium iodide staining based flow cytometry relative to control; format: functional; set-up: concentration or dose not given beside the values
Summary of the method: (§3)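 K562 cells treated for 72 h, stained with Annexin V-FITC/propidium iodide and analysed by flow cytometry. Apoptotic, necrotic and live fractions scored as percent of gated cells; specific apoptosis and specific necrosis calculated from these counts.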

K562 [7] = assay: Cell cycle arrest in human K562 cells assessed as accumulation in sub-G1 phase incubated for 24 hrs by propidium iodide staining based flow cytometry (reference value: 1.05%); format: functional; summary of the method: as §1
K562 [8] = assay: Induction of apoptosis in human K562 cells assessed as Bcl2 level incubated for 72 hrs by Western blot analysis (reference value: 100%); format: functional; summary of the method: as §2
K562 [9] = assay: Cell cycle arrest in human K562 cells assessed as accumulation in G2/M phase incubated for 24 hrs by propidium iodide staining based flow cytometry (reference value: 14.29%); format: functional; summary of the method: as §1
K562 [10] = assay: Cell cycle arrest in human K562 cells assessed as accumulation in S phase incubated for 72 hrs by propidium iodide staining based flow cytometry (reference value: 36.05%); format: functional; summary of the method: as §1
K562 [11] = assay: Induction of apoptosis in human K562 cells assessed as 32 kDa Caspase 3 precursor level incubated for 72 hrs by Western blot analysis (reference value: 100%); format: functional; summary of the method: as §2
K562 [12] = assay: Cell cycle arrest in human K562 cells assessed as accumulation in SubG1 phase incubated for 72 hrs by propidium iodide staining based flow cytometry (reference value: 3.07%); format: functional; summary of the method: as §1
K562 [13] = assay: Induction of apoptosis in human K562 cells assessed as 112 kDa PARP level incubated for 72 hrs by Western blot analysis (reference value: 100%); format: functional; summary of the method: as §2
K562 [14] = assay: Cell cycle arrest in human K562 cells assessed as accumulation in G0/G1 phase incubated for 72 hrs by propidium iodide staining based flow cytometry (reference value: 45.43%); format: functional; summary of the method: as §1
K562 [15] = assay: Cell cycle arrest in human K562 cells assessed as accumulation in G2/M phase incubated for 72 hrs by propidium iodide staining based flow cytometry (reference value: 15.45%); format: functional; summary of the method: as §1
K562 [16] = assay: Induction of apoptosis in human K562 cells assessed as Bax level incubated for 72 hrs by Western blot analysis (reference value: 100%); format: functional; summary of the method: as §2
K562 [17] = assay: Induction of necrosis in human K562 cells incubated for 24 hrs by annexin V FITC and propidium iodide staining based flow cytometry relative to control; format: functional; set-up: concentration or dose not given beside the values
K562 [18] = assay: Induction of apoptosis in human K562 cells incubated for 24 hrs by annexin V FITC and propidium iodide staining based flow cytometry relative to control; format: functional; set-up: concentration or dose not given beside the values
K562 [19] = assay: Induction of apoptosis in human K562 cells incubated for 72 hrs by annexin V FITC and propidium iodide staining based flow cytometry relative to control; format: functional; set-up: concentration or dose not given beside the values; summary of the method: as §3
K562 [20] = assay: Induction of apoptosis in human K562 cells assessed as 18 kDa Caspase 3 active subunit level incubated for 72 hrs by Western blot analysis (reference value: 100%); format: functional; summary of the method: as §2
HL-60 [21] = assay: Potency index, ratio of tiazofurin IC50 to compound IC50 for cytotoxicity against human HL60 cells incubated for 72 hrs by MTT assay; format: functional
K562 [22] = assay: Potency index, ratio of doxorubicin IC50 to compound IC50 for cytotoxicity against human K562 cells incubated for 72 hrs by MTT assay; format: functional
K562 [23] = assay: Cell cycle arrest in human K562 cells assessed as decrease in cell accumulation at G2/M phase incubated for 72 hrs by propidium iodide staining based flow cytometry relative to tiazofurin; format: functional; summary of the method: as §1
HL-60 [24] = assay: Potency index, ratio of doxorubicin IC50 to compound IC50 for cytotoxicity against human HL60 cells incubated for 72 hrs by MTT assay; format: functional
K562 [25] = assay: Potency index, ratio of tiazofurin IC50 to compound IC50 for cytotoxicity against human K562 cells incubated for 72 hrs by MTT assay; format: functional
Raji [26] = assay: Potency index, ratio of tiazofurin IC50 to compound IC50 for cytotoxicity against human Raji cells incubated for 72 hrs by MTT assay; format: functional
HeLa [27] = assay: Potency index, ratio of tiazofurin IC50 to compound IC50 for cytotoxicity against human HeLa cells incubated for 72 hrs by MTT assay; format: functional
Jurkat [28] = assay: Antiproliferative activity against human Jurkat cells assessed as reduction in cell growth incubated for 72 hrs by MTT assay; format: functional, cell-based
Summary of the method: (§4)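 Colorimetric MTT assay on human tumour lines K562 (chronic myeloid leukemia), HL-60 (promyelocytic leukemia), Jurkat (T cell leukemia), Raji (Burkitt's lymphoma), HT-29 (colorectal adenocarcinoma), HeLa (cervix adenocarcinoma) and normal lung fibroblast MRC-5; cells exposed to compounds for 72 h. IC50 taken as concentration giving 50% growth inhibition versus untreated control.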

Raji [29] = assay: Antiproliferative activity against human Raji cells assessed as reduction in cell growth incubated for 72 hrs by MTT assay; format: functional, cell-based
Summary of the method: (§5)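 Colorimetric MTT assay on human tumour lines K562 (chronic myeloid leukemia), HL-60 (promyelocytic leukemia), Jurkat (T cell leukemia), Raji (Burkitt's lymphoma), HT-29 (colorectal adenocarcinoma), HeLa (cervix adenocarcinoma) and normal lung fibroblast MRC-5; cells exposed to compounds for 72 h.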

HeLa [30] = assay: Antiproliferative activity against human HeLa cells assessed as reduction in cell growth incubated for 72 hrs by MTT assay; format: functional, cell-based; summary of the method: as §4
K562 [31] = assay: Induction of apoptosis in human K562 cells incubated for 72 hrs by annexin V FITC and propidium iodide staining based flow cytometry relative to tiazofurin; format: functional; summary of the method: as §3
HT-29 = assay: Antiproliferative activity against human HT-29 cells assessed as reduction in cell growth incubated for 72 hrs by MTT assay; format: functional, cell-based; conditions: HT-29, 72 h; summary of the method: as §4
MRC5 = assay: Cytotoxicity against human MRC5 cells assessed as reduction in cell viability incubated for 72 hrs by MTT assay; format: cell-based; conditions: MRC5, 72 h; summary of the method: as §5
[32] = Ratio of compound IC50 to tiazofurin IC50 for cytotoxicity against human MRC5 cells incubated for 72 hrs by MTT assay; format: cell-based; conditions: read-out: Ratio IC50
HL-60 [33] = assay: Antiproliferative activity against human HL60 cells assessed as reduction in cell growth incubated for 72 hrs by MTT assay; format: functional, cell-based; conditions: HL-60, 72 h; summary of the method: as §4
K562 [34] = assay: Antiproliferative activity against human K562 cells assessed as reduction in cell growth incubated for 72 hrs by MTT assay; format: functional, cell-based; conditions: K562, 72 h; summary of the method: as §5
Jurkat [35] = assay: Potency index, ratio of tiazofurin IC50 to compound IC50 for cytotoxicity against human Jurkat cells incubated for 72 hrs by MTT assay; format: functional
Jurkat [36] = assay: Potency index, ratio of doxorubicin IC50 to compound IC50 for cytotoxicity against human Jurkat cells incubated for 72 hrs by MTT assay; format: functional
Raji [37] = assay: Potency index, ratio of doxorubicin IC50 to compound IC50 for cytotoxicity against human Raji cells incubated for 72 hrs by MTT assay; format: functional

Structure (SMILES) | Activity (K562 [1]) | Activity (K562 [2]) [%] | Activity (K562 [3]) [%] | Activity (K562 [4]) [%] | Activity (K562 [5]) | Activity (K562 [6]) [%] | Activity (K562 [7]) [%] | Activity (K562 [8]) [%] | Activity (K562 [9]) [%] | Activity (K562 [10]) [%] | Activity (K562 [11]) [%] | Activity (K562 [12]) [%] | Activity (K562 [13]) [%] | Activity (K562 [14]) [%] | Activity (K562 [15]) [%] | Activity (K562 [16]) [%] | Activity (K562 [17]) [%] | Activity (K562 [18]) [%] | Activity (K562 [19]) [%] | Activity (K562 [20]) [%] | also measured
NC(=O)c1csc([C@@H]2O[C@H](CO)[C@@H](O)[C@H]2O)n1 [TIAZOFURIN] | Active | 37.08 | 53.16 | 214.99 | Toxic | 13.71 | 2.22 | 344.33 | 7.55 | 33.62 | 1302.79 | 24.99 | 299.68 | 35.66 | 5.74 | 338.37 | 3.76 | -0.34 | 13.71 | 89.69 | 
NC(=O)c1csc([C@@H]2O[C@H](CO)[C@H](O)[C@H]2O)n1 | Active | 38.15 | 51 | 552.68 | Toxic | 21.08 | 2.39 | 436.51 | 8.45 | 32.94 | 4433.8 | 13.6 | 665.4 | 41.86 | 11.6 | 180.18 | 5.36 | 11.28 | 16.69 | 230.09 | Ratio IC50 (HL-60 [21]): 2 - 48; Ratio IC50 (K562 [22]): 2; fold change (FC) (K562 [23]): 2 - 2.4; Ratio IC50 (HL-60 [24]): 7; Ratio IC50 (K562 [25]): 2 - 48; Ratio IC50 (Raji [26]): 2 - 48; Ratio IC50 (HeLa [27]): 2 - 48
CC(=O)N[C@H]1[C@H](O)[C@@H](CO)O[C@H]1c1nc(C(N)=O)cs1 |  | 33.62 | 46.93 | 534.18 |  | 7.29 | 2.11 | 149.59 | 17.67 | 36.13 | 777.09 | 13.36 | 477.15 | 38.86 | 11.66 | 141.43 | 1.23 | 10.64 | 22.85 | 59.32 | IC50 (Jurkat [28]): > 100000 nM; IC50 (Raji [29]): 2560 nM; IC50 (HeLa [30]): > 100000 nM; Ratio IC50 (K562 [22]): 40; fold change (FC) (K562 [23]): 2 - 2.4; fold change (FC) (K562 [31]): 2; IC50 (HT-29): > 100000 nM; Ratio IC50 (K562 [25]): 309; IC50 (MRC5): 3210 nM; selectivity ratio at 72 h [32]: 9; IC50 (HL-60 [33]): 12900 nM; IC50 (K562 [34]): 6.1 nM
CC(=O)N[C@@H]1[C@@H](O)[C@H](c2nc(C(N)=O)cs2)O[C@@H]1CO | Active | 36.27 | 49.42 | 364.31 | Toxic | 14.11 | 9.84 | 274.16 | 4.47 | 41.58 | 432.96 | 1.9 | 336.99 | 43.3 | 13.22 | 126.68 | 8.55 | 27.17 | 10.14 | 87.05 | IC50 (Jurkat [28]): 7.2 nM; IC50 (Raji [29]): 3.9 nM; Ratio IC50 (Jurkat [35]): 5; IC50 (HeLa [30]): > 100000 nM; Ratio IC50 (Jurkat [36]): 4; fold change (FC) (K562 [23]): 2 - 2.4; IC50 (HT-29): 260 nM; IC50 (MRC5): 42400 nM; Ratio IC50 (Raji [26]): 1353 - 1354; IC50 (HL-60 [33]): 3770 nM; Ratio IC50 (Raji [37]): 764; IC50 (K562 [34]): 340 nM
